≈ marks a conversion by molar mass, not a printed value. Calls of active or inactive are those of the source. The rule behind the calls is not given here. *1 amine or outer side, *2 acyl side, *3 side chain or, on linkers, in order; H or OH if unused. Where a SMILES comes first, the peptide text is derived from it. Bridges are numbered along the chain shown (N, C = ends). Roman numbers before positions name the chains, in order. [ ]: non-standard residue; d: D form. Actinocin(1to9) = Cc1c2oc3c(C)ccc(C(=O)[*:2])c3nc-2c(C(=O)[*:1])c(N)c1=O; NMeV = CN[C@H](C(=O)O)C(C)C; Sar = CNCC(=O)O
What was measured:
U-937 = assay: Cytotoxicity against U937 Lymphoma cells by MTS assay; format: functional, cell-based, Homo sapiens; details: Homo sapiens, U-937
Outline: (§1)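 MTS tetrazolium reduction assay; cells grown under optimal culture conditions for 20 h with compound at 10 to 500 µM or without it; MTS reagent then added for 1 h at 37 °C, humidified 5% CO2; absorbance read at 490 nm. Triplicate. IC50 is the concentration giving 50% reduction of absorbance.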

MOLT-3 [1] = assay: Cytotoxicity against MOLT3 Leukemia cells by MTS assay; format: functional, cell-based, Homo sapiens; details: Homo sapiens, MOLT-3; outline: as §1
Human alphaherpesvirus 1 [2] = assay: Antiviral activity against herpes simplex virus 1 TK- KOS ACVr strain in HEL cells; format: functional; details: Human alphaherpesvirus 1, TK- KOS ACVr; read-out: MIC50
Outline: (§2)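 Minimum inhibitory concentration (µg/mL) needed to reduce virus-induced cytopathogenicity by 50%; HSV strains in HEL cells, Punta Toro virus in Vero cells.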

Vero [3] = assay: Cytotoxicity against normal vero kidney cells by MTS assay; format: functional, cell-based, Chlorocebus sabaeus; details: Chlorocebus sabaeus, Vero; outline: as §1
Human alphaherpesvirus 2 = assay: Antiviral activity against Herpes simplex virus 2 G strain in HEL cells; format: functional; details: Human alphaherpesvirus 2, G; outline: as §2
Sindbis virus = assay: Antiviral activity against Sindbis virus in vero cells; format: functional
Outline: (§3)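 Virus infection of Vero cell cultures. The endpoint is the minimum inhibitory concentration (µg/mL) that reduces virus-induced cytopathogenicity by 50%.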

Human respirovirus 3 = assay: Antiviral activity against Parainfluenza-3 virus in vero cells; format: functional; outline: as §3
[4] = test system: Vesicular stomatitis virus; assay: Antiviral activity against Vesicular stomatitis virus in HEL cells; format: functional
Outline: (§4)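 Virus infection of HEL cell cultures. The endpoint is the minimum inhibitory concentration (µg/mL) that reduces virus-induced cytopathogenicity by 50%.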

Coxsackievirus B4 [5] = assay: Antiviral activity against Coxsackie virus B4 in HeLa cells; format: functional; details: Enterovirus B
Outline: (§5)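 Virus infection of HeLa cell cultures. The endpoint is the minimum inhibitory concentration (µg/mL) that reduces virus-induced cytopathogenicity by 50%.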

[6] = test system: Mammalian orthoreovirus 1; assay: Antiviral activity against Reovirus 1 in vero cells; format: functional; outline: as §3
Punta Toro virus = assay: Antiviral activity against Punta Toro virus in vero cells; format: functional; details: Punta Toro virus; read-out: MIC50; outline: as §2
Vero [7] = assay: Antiviral activity against vero cells; format: functional, Chlorocebus sabaeus; details: Chlorocebus sabaeus, Vero; read-out: MCC
Outline: (§6)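 Cytotoxicity scored as the concentration giving a microscopically detectable alteration of normal cell morphology in HEL, HeLa or Vero cells.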

[8] = test system: Vesicular stomatitis virus; assay: Antiviral activity against Vesicular stomatitis virus in HeLa cells; format: functional; outline: as §5
Human alphaherpesvirus 1 [9] = assay: Antiviral activity against Herpes simplex virus 1 KOS strain in HEL cells; format: functional, Human herpesvirus 1 strain KOS; details: Human alphaherpesvirus 1, KOS; outline: as §2
[10] = test system: Respiratory syncytial virus; assay: Antiviral activity against Respiratory syncytial virus in HeLa cells; format: functional; details: human respiratory syncytial virus; outline: as §5
HeLa = assay: Antiviral activity against HeLa cells; format: functional, Homo sapiens; details: Homo sapiens, HeLa; read-out: MCC; outline: as §6
HEL = assay: Antiviral activity against HEL cells; format: functional, Homo sapiens; details: Homo sapiens, HEL; read-out: MCC; outline: as §6
THP-1 = assay: Cytotoxicity against THP1 Leukemia cells by MTS assay; format: functional, cell-based, Homo sapiens; details: Homo sapiens, THP-1; outline: as §1
Vaccinia virus = assay: Antiviral activity against Vaccinia virus in HEL cells; format: functional; details: Orthopoxvirus vaccinia; outline: as §4
Coxsackievirus B4 [11] = assay: Antiviral activity against Coxsackie virus B4 in vero cells; format: functional; details: Enterovirus B; outline: as §3
MOLT-3 [12] = assay: Potentiation of fas-mediated apoptosis in MOLT3 cells; format: functional, cell-based; details: Homo sapiens
Outline: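 MOLT-3 cells given anti-fas antibody (CH11) at 25, 50 or 100 ng/mL, alone or immediately after compound at 25 or 50 µM. Cultured 20 h, stained with acridine orange, and apoptosis scored by fluorescence microscopy.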

MOLT-3 [13] = assay: Cytotoxicity against MOLT3 Leukemia cells after 24 hrs of treatment; format: functional, cell-based; details: Homo sapiens, MOLT-3, 24 h
Outline: (§7)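 Trypan blue exclusion; cells exposed under optimal culture conditions to new compounds at 10 to 500 µM (actinomycin D 1 to 200 µM) or control medium for the stated time. CC50 is the concentration causing 50% toxicity by trypan blue.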

MOLT-3 [14] = assay: Cytotoxicity against MOLT3 Leukemia cells after 72 hrs of treatment; format: functional, cell-based; details: Homo sapiens, MOLT-3, 72 h; outline: as §7
MOLT-3 [15] = assay: Cytotoxicity against MOLT3 Leukemia cells after 48 hrs of treatment; format: functional, cell-based; details: Homo sapiens, MOLT-3, 48 h; outline: as §7

`Cc1c2oc3c(C)ccc(C(=O)N[C@@H]4C(=O)N[C@H](C(C)C)C(=O)N5CCC[C@H]5C(=O)N(C)CC(=O)N(C)[C@@H](C(C)C)C(=O)O[C@@H]4C)c3nc-2c(C(=O)N[C@@H]2C(=O)N[C@H](C(C)C)C(=O)N3CCC[C@H]3C(=O)N(C)CC(=O)N(C)[C@@H](C(C)C)C(=O)O[C@@H]2C)c(N)c1=O` [DACTINOMYCIN] (I: T[dV]P[Sar][NMeV] / II: T[dV]P[Sar][NMeV]; ester I:1-I:C, II:1-II:C; linker I:N-II:N via Actinocin(1to9)) gave an IC50 (U-937) of less than 1 µM and an IC50 (MOLT-3 [1]) of less than 1 µM.

In the case of `CN1O[C@H](CO)C[C@@H]1c1cc2ccccc2c2ccccc12` (racemic), the MIC50 (Human alphaherpesvirus 1 [2]) is reported as 48 µg/mL (≈ 164 µM), the IC50 (Vero [3]) is reported as 246 µM and the MIC50 (Human alphaherpesvirus 2) is reported as greater than 80 µg/mL. It also gave an MIC50 (Sindbis virus) greater than 16 µg/mL, an MIC50 (Human respirovirus 3) greater than 16 µg/mL and an IC50 (U-937) of 153 µM. It also gave an MIC50 [4] greater than 80 µg/mL, an MIC50 (Coxsackievirus B4 [5]) greater than 16 µg/mL and an MIC50 [6] greater than 16 µg/mL. The MIC50 (Punta Toro virus) was 9.6 µg/mL (≈ 32.7 µM), the MCC (Vero [7]) was 80 µg/mL and the MIC50 [8] was greater than 16 µg/mL. For the same compound, the IC50 (MOLT-3 [1]) was 125 µM, the MIC50 (Human alphaherpesvirus 1 [9]) was greater than 80 µg/mL and the MIC50 [10] was greater than 16 µg/mL. The MCC (HeLa) was 80 µg/mL, the MCC (HEL) was 400 µg/mL and the IC50 (THP-1) was 169 µM. For the same compound, the MIC50 (Vaccinia virus) was greater than 80 µg/mL and the MIC50 (Coxsackievirus B4 [11]) was greater than 16 µg/mL.

`NC(=O)c1ncn([C@@H]2O[C@H](CO)[C@@H](O)[C@H]2O)n1` [RIBAVIRIN] showed an MIC50 (Human alphaherpesvirus 1 [2]) greater than 400 µg/mL, an MIC50 (Human alphaherpesvirus 2) greater than 400 µg/mL and an MIC50 (Sindbis virus) greater than 400 µg/mL. It also gave an MIC50 (Human respirovirus 3) of 48 µg/mL (≈ 197 µM), an MIC50 [4] of 240 µg/mL (≈ 983 µM) and an MIC50 (Coxsackievirus B4 [5]) of 9.6 µg/mL (≈ 39.3 µM). It also gave an MIC50 [6] of 16 µg/mL (≈ 65.5 µM), an MIC50 (Punta Toro virus) of 80 µg/mL (≈ 328 µM) and an MCC (Vero [7]) greater than 400 µg/mL. For the same compound, the MIC50 [8] was 16 µg/mL (≈ 65.5 µM), the MIC50 (Human alphaherpesvirus 1 [9]) was 240 µg/mL (≈ 983 µM) and the MIC50 [10] was 9.6 µg/mL (≈ 39.3 µM). For the same compound, the MCC (HeLa) was greater than 400 µg/mL, the MCC (HEL) was greater than 400 µg/mL and the MIC50 (Vaccinia virus) was 80 µg/mL (≈ 328 µM). It also gave an MIC50 (Coxsackievirus B4 [11]) greater than 400 µg/mL.

For `O=c1[nH]c(=O)n([C@H]2C[C@H](O)[C@@H](CO)O2)cc1/C=C/Br` [BRIVUDINE], the MIC50 (Human alphaherpesvirus 1 [2]) was greater than 400 µg/mL, the MIC50 (Human alphaherpesvirus 2) was 240 µg/mL (≈ 720 µM) and the MIC50 (Sindbis virus) was greater than 400 µg/mL. The MIC50 (Human respirovirus 3) was greater than 400 µg/mL, the MIC50 [4] was greater than 400 µg/mL and the MIC50 (Coxsackievirus B4 [5]) was greater than 400 µg/mL. It also gave an MIC50 [6] greater than 400 µg/mL, an MIC50 (Punta Toro virus) greater than 400 µg/mL and an MCC (Vero [7]) greater than 400 µg/mL. The MIC50 [8] was greater than 400 µg/mL, the MIC50 (Human alphaherpesvirus 1 [9]) was 0.128 µg/mL (≈ 0.384 µM) and the MIC50 [10] was greater than 400 µg/mL. It also gave an MCC (HeLa) greater than 400 µg/mL, an MCC (HEL) greater than 400 µg/mL and an MIC50 (Vaccinia virus) of 48 µg/mL (≈ 144 µM). It also gave an MIC50 (Coxsackievirus B4 [11]) greater than 400 µg/mL.

With `OC[C@@H]1C[C@H](c2cc3ccccc3c3ccccc23)N(Cc2ccccc2)O1` (racemic) the Activity (MOLT-3 [12]) was “Active”, the IC50 (Vero [3]) was 63 µM and the AC50 (MOLT-3 [13]) was 69 µM. The CC50 (MOLT-3 [13]) was 73 µM, the IC50 (U-937) was 54 µM and the IC50 (MOLT-3 [1]) was 78 µM. It also gave an IC50 (THP-1) of 50 µM.

`CN1O[C@H](CO)C[C@@H]1c1c2ccccc2cc2ccccc12` (relative stereo) showed an IC50 (MOLT-3 [1]) greater than 500 µM.

`OC[C@@H]1C[C@H](c2ccc3ccc4cccc5ccc2c3c45)N(Cc2ccccc2)O1` (racemic) gave an AC50 (MOLT-3 [14]) of 67 µM, a CC50 (MOLT-3 [14]) of 58 µM and an IC50 (Vero [3]) of 301 µM. For the same compound, the AC50 (MOLT-3 [13]) was greater than 500 µM, the CC50 (MOLT-3 [13]) was greater than 500 µM and the AC50 (MOLT-3 [15]) was 97 µM. It also gave a CC50 (MOLT-3 [15]) of 97 µM, an IC50 (U-937) of 193 µM and an IC50 (MOLT-3 [1]) of 127 µM. It also gave an IC50 (THP-1) of 192 µM.

`Nc1nc2c(ncn2COC(CO)CO)c(=O)[nH]1` [GANCICLOVIR] was tested, and the MIC50 (Human alphaherpesvirus 1 [2]) was 0.48 µg/mL (≈ 1.88 µM), the MIC50 (Human alphaherpesvirus 2) was 0.032 µg/mL (≈ 0.125 µM) and the MIC50 [4] was greater than 100 µg/mL. For the same compound, the MIC50 (Human alphaherpesvirus 1 [9]) was 0.096 µg/mL (≈ 0.376 µM), the MCC (HEL) was greater than 100 µg/mL and the MIC50 (Vaccinia virus) was greater than 100 µg/mL.

— ChEMBL document CHEMBL1147740, “Synthesis and biological activity of isoxazolidinyl polycyclic aromatic hydrocarbons: potential DNA intercalators” (J Med Chem, 2006)
